According to ChEMBL document CHEMBL1143064, “Novel 9a-carbamoyl- and 9a-thiocarbamoyl-3-decladinosyl-6-hydroxy and 6-methoxy derivatives of 15-membered macrolides” (Bioorg Med Chem, 2007):
≈ marks a conversion by molar mass, not a printed value.

What was measured:
Staphylococcus aureus [1] = assay: Antibacterial activity against Staphylococcus aureus-cMLS after 24 hrs by microdilution method; format: functional
Method in brief: (§1)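 Broth microdilution in Mueller–Hinton medium run on an automated liquid handler. Compounds dissolved in DMF (5 mg/ml stock) and tested in medium from 64 to 0.125 µg/ml. Plates incubated 24 h at 37 °C, then growth read as absorbance at 600 nm. MIC taken as the concentration giving 90% growth inhibition.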

Staphylococcus aureus [2] = assay: Antibacterial activity against Staphylococcus aureus-M after 24 hrs by microdilution method; format: functional; method in brief: as §1
Streptococcus pneumoniae [3] = assay: Antibacterial activity against Streptococcus pneumoniae-M after 24 hrs by microdilution method; format: functional; method in brief: as §1
Streptococcus pyogenes [4] = assay: Antibacterial activity against Streptococcus pyogenes after 24 hrs by microdilution method; format: functional; method in brief: as §1
Saccharomyces cerevisiae = assay: Toxicity against Saccharomyces cerevisiae; format: organism-based; conditions: in vivo
Method in brief: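 Yeast used as a surrogate for eukaryotic cell toxicity. Microdilution in Mueller–Hinton medium with compound from a DMF stock (5 mg/ml), final range 64 to 0.125 µg/ml. Incubated 24 h at 37 °C, with optical density read at 600 nm. MIC defined as the concentration inhibiting growth by 90%.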

Haemophilus influenzae = assay: Antibacterial activity against Haemophilus influenzae after 24 hrs by microdilution method; format: functional; method in brief: as §1
Streptococcus pyogenes [5] = assay: Antibacterial activity against Streptococcus pyogenes-M after 24 hrs by microdilution method; format: functional; method in brief: as §1
Streptococcus pneumoniae [6] = assay: Antibacterial activity against Streptococcus pneumoniae after 24 hrs by microdilution method; format: functional; method in brief: as §1

SMILES	MIC (Staphylococcus aureus [1])	MIC (Staphylococcus aureus [2])	MIC (Streptococcus pneumoniae [3])	MIC (Streptococcus pyogenes [4])	Activity (Saccharomyces cerevisiae)	MIC (Haemophilus influenzae)	MIC (Streptococcus pyogenes [5])	MIC (Streptococcus pneumoniae [6])
CC[C@H]1OC(=O)[C@H](C)[C@@H](O)[C@H](C)[C@@H](O[C@@H]2O[C@H](C)C[C@H](N(C)C)[C@H]2O)[C@](C)(O)C[C@@H](C)CN(C(=O)NCc2ccccc2)[C@H](C)[C@@H](O)[C@]1(C)O	> 64 µg/mL	> 64 µg/mL	> 64 µg/mL	> 64 µg/mL	Non-toxic	> 64 µg/mL	> 64 µg/mL	> 64 µg/mL
CC[C@H]1OC(=O)[C@H](C)C2(O)O[C@@](C)(C[C@@H](C)CN(C(=O)Nc3ccc(Cl)cc3Cl)[C@H](C)[C@@H](O)[C@]1(C)O)[C@H](O[C@@H]1O[C@H](C)C[C@H](N(C)C)[C@H]1O)[C@H]2C	> 64 µg/mL	> 64 µg/mL	> 64 µg/mL	> 64 µg/mL	Non-toxic	> 64 µg/mL	> 64 µg/mL	> 64 µg/mL
CC[C@H]1OC(=O)[C@H](C)[C@@H](O[C@H]2C[C@@](C)(OC)[C@@H](O)[C@H](C)O2)[C@H](C)[C@@H](O[C@@H]2O[C@H](C)C[C@H](N(C)C)[C@H]2O)[C@](C)(OC)C[C@@H](C)CN[C@H](C)[C@@H](O)[C@]1(C)O	> 64 µg/mL	> 64 µg/mL	16 µg/mL (≈ 21.4 µM)	1 µg/mL (≈ 1.34 µM)	Non-toxic	8 µg/mL (≈ 10.7 µM)	16 µg/mL (≈ 21.4 µM)	0.5 µg/mL (≈ 0.668 µM)
CC[C@H]1OC(=O)/C(C)=C\[C@H](C)[C@@H](O[C@@H]2O[C@H](C)C[C@H](N(C)C)[C@H]2O)[C@](C)(OC)C[C@@H](C)CN(C(=O)Nc2ccc(Cl)cc2Cl)[C@H](C)[C@@H](O)[C@]1(C)O	> 64 µg/mL	> 64 µg/mL	16 µg/mL (≈ 21 µM)	32 µg/mL (≈ 42.1 µM)	Non-toxic	> 64 µg/mL	> 64 µg/mL	8 µg/mL (≈ 10.5 µM)
CC[C@H]1OC(=O)[C@H](C)[C@@H](O)[C@H](C)[C@@H](O[C@@H]2O[C@H](C)C[C@H](N(C)C)[C@H]2O)[C@](C)(O)C[C@@H](C)CN(C(=O)NC(C)(C)C)[C@H](C)[C@@H](O)[C@]1(C)O	> 64 µg/mL	> 64 µg/mL	> 64 µg/mL	> 64 µg/mL	Non-toxic	> 64 µg/mL	> 64 µg/mL	> 64 µg/mL
CC[C@H]1OC(=O)[C@H](C)[C@@H](O)[C@H](C)[C@@H](O[C@@H]2O[C@H](C)C[C@H](N(C)C)[C@H]2O)[C@](C)(O)C[C@@H](C)CN(C(=O)Nc2cccc(C(F)(F)F)c2)[C@H](C)[C@@H](O)[C@]1(C)O	> 64 µg/mL	> 64 µg/mL	> 64 µg/mL	> 64 µg/mL	Non-toxic	> 64 µg/mL	> 64 µg/mL	> 64 µg/mL
